In the library only some 3.8% were active in any assay of this set; here they are far more common.
KCNK9 block – KCNK9 potassium channel inhibitors, primary screen, HEK293 cells, thallium flux; AID 488922, 2010; FluxOR thallium flux fluorescence; stronger effect = lower value; 310,000 tested, 1.2% active; Potassium channel subfamily K member 9 (Homo sapiens), Q9NPC2; B-score at 10 µM;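 active = ratio B-score over 3 SD below the library mean, with starting fluorescence within 5 SD of its mean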;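 note: negative B-score means less thallium flux so channel inhibition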
KCNQ1 act – potentiators or activators of KCNQ1 channel, primary screen, cell-based, thallium flux, high-throughput. Potassium voltage-gated channel subfamily KQT member 1 (Homo sapiens), P51787. CHO-K1 KCNQ1, thallium flux FluxOR fluorescence; stronger effect = higher value. B-score at 10 µM. 310,000 tested, 0.35% active. AID 2648, 2010;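 active = fluorescence ratio B-score, a plate-corrected score, at least three library SD, with initial intensity B-score within 5 SD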
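Schedule – 37 °C overnight plating, 90-min dark dye load, 20-min compound pretreatment · System – stable KCNQ1 CHO-K1 line · Probe or stimulus – thallium- and potassium-containing depolarizing buffer · Measured by – kinetic FluxOR fluorescence, 10 s baseline plus 110 s post-stimulus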
KCNQ1 block – inhibitors of human KCNQ1 channel, primary screen, cell-based, thallium flux, high-throughput | Potassium voltage-gated channel subfamily KQT member 1 (Homo sapiens), P51787 | CHO-K1 KCNQ1, FluxOR thallium flux fluorescence; stronger effect = higher value | B-score at 10 µM | 310,000 tested, 1.3% active;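 active = compounds whose thallium flux B-score, printed positive for inhibition, exceeds three library SD while starting fluorescence stays within three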;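 note: channel opened by potassium depolarization with thallium stimulus after 20 min compound exposure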
hERG rescue – hERG rescue from dofetilide block, primary screen, cell-based, CHO-hERG, FluxOR thallium flux, dofetilide IC70; activation (rescue from dofetilide block), less the hit threshold, % at 10 µM; 310,000 tested, 0.51% active; dofetilide IC70 present;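 active = activation above the mean of controls blocked by dofetilide plus 5 SD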;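 note: thallium influx through hERG after potassium depolarization seen as dye fluorescence rise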
Kir21 block – inhibitors of mouse Kir2.1 inward-rectifier potassium channel | Inward rectifier potassium channel 2 (Mus musculus), P35561 | HEK293-Kir2.1, FluxOR thallium flux fluorescence; stronger effect = lower value | B-score at 10 µM | 310,000 tested, 0.85% active | AID 1672, 2009;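 active = fluorescence ratio B-score at or below minus 3 SD of library scores, with starting-brightness B-score within 2 SD, cut at about -4.2 in these data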;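 note: channel flux triggered by added potassium and thallium sulfate stimulus; B-score of peak minus minimum fluorescence over baseline after thallium stimulus; more negative B-score means stronger Kir2.1 block with less thallium influx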
Target sequence (P35561 whole entry, looked up): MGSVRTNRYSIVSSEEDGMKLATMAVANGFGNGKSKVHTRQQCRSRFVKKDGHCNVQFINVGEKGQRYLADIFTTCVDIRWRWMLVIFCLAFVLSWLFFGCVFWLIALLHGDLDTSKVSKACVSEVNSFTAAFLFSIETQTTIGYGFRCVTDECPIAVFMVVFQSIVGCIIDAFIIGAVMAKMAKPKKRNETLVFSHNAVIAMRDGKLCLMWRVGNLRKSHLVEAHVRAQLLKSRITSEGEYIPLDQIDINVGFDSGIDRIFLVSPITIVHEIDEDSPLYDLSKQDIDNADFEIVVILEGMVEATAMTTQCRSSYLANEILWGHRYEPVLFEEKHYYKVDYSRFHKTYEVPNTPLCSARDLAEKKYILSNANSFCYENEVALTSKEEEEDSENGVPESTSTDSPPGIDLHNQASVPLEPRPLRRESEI
KCNK3 block – human KCNK3 channel inhibitors, primary screen, CHO cells, FluxOR thallium flux, B-score. FluxOR fluorescence; stronger effect = lower value. B-score at 10 µM. 340,000 tested, 0.84% active. AID 602410, 2012;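 active = B-score under library mean minus 4 SD, starting fluorescence ratio at most library mean plus 5 SD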;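 note: more negative B-score means stronger inhibition of thallium flux through KCNK3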
KCNK9 block conf – KCNK9 potassium channel inhibitors, confirmation, HEK293 cells, thallium flux, duplicate; shares compounds with KCNK9 block; FluxOR thallium flux fluorescence; 4,900 tested, 43% active; inhibition, % at 10 µM;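 active = thallium signal inhibited by more than 5 SD of the compound-free buffer control wells, on both duplicate plates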;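 note: 0% = assay buffer control wells without compound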
Kir2-1 spec – mouse Kir2.1 channel inhibition, confirmation, selectivity assay for KCNK9 modulator project, cell-based, HEK293, thallium flux; shares compounds with KCNK9 block; 4,900 tested, 4% active; Kir2.1 cells, FluxOR thallium flux fluorescence; inhibition, % at 10 µM;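 active = thallium signal drop more than 5 SD beyond the mean of the no-compound control wells, seen in both duplicate plates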;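 note: signal is fluorescence rise after thallium addition divided by baseline fluorescence; plate controls were assay buffer only for no effect and full block by chlorpromazine control for full effect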
KCNK9 uninduced – thallium flux in non-induced HEK293 cells, confirmation, counter-screen for KCNK9 inhibitor project, cell-based, second counter screen, non-induced KCNK9-HEK293 | shares compounds with KCNK9 block | FluxOR thallium flux | inhibition, % at 10 µM | 4,900 tested, 40% active;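 active = thallium signal drop beyond 5 SD of the untreated control mean, on both duplicate plates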;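 note: plate controls were buffer only IC0 wells for no effect and SID17386958 at its maximal inhibitory level for full effect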
* marks the source's active call; other numbers are inactive results; i = inactive; nt = no result given.

SMILES	KCNK9 block	KCNQ1 act	KCNQ1 block	hERG rescue	Kir21 block	KCNK3 block	KCNK9 block conf	Kir2-1 spec	KCNK9 uninduced
c1ccc(CCN2CCCCC2)nc1	nt	nt	nt	nt	nt	i	nt	nt	nt
COc1ccc(CC(=O)Nc2ccc(C#N)c(Cl)c2)cc1S(=O)(=O)N1CCOCC1	i	i	i	-10.2	-0.14	i	nt	nt	nt
COc1cc(CN2CCN(c3cc(C)ccc3C)CC2)ccc1O	i	i	i	-12.9	-1.57	i	i	i	i
O=C(O)C(Br)CBr (stereo not drawn)	nt	nt	nt	nt	nt	i	nt	nt	nt
O=P(Nc1ccccc1)(Oc1ccccc1)Oc1ccccc1	i	i	i	-11.2	1.09	i	nt	nt	nt
COc1ccc(OC)c(CN2CCCC(C(=O)c3sccc3C)C2)c1 (stereo not drawn)	i	i	i	-12.9	-1.92	i	i	i	i
COC(=O)C1=C(c2cccc(C#N)c2)C[C@@H]2CC[C@H]1N2C(=O)NC(C)C	nt	nt	nt	nt	nt	i	nt	nt	nt
CCCCn1c(O)c(/C(CC)=N/N2CCCCC2c2cccnc2)c(=O)[nH]c1=S (stereo not drawn)	-18.1*	i	i	-10.6	3.98	i	77.5%*	i	55.5%*
CCCC1CCCCC12C(=O)NC(=O)NC2=O (stereo not drawn)	nt	nt	nt	nt	nt	i	nt	nt	nt
CCCCN1CCC(O)(c2ccccc2)C(C(=O)c2ccccc2)C1 (stereo not drawn)	i	i	i	-12.2	-2.3	i	i	i	i
Cc1cccc(OP(=O)(Nc2cccnc2)Oc2cccc(C)c2)c1	i	i	i	-12.3	1.22	i	nt	nt	nt
CCC(C(=O)N1CCC2(CC1)OCCO2)c1ccccc1 (stereo not drawn)	i	i	i	-7.0	-0.49	i	nt	nt	nt
COc1ccc(C(=O)C2CCCN(C3CSCCSC3)C2)c(C)c1 (stereo not drawn)	i	i	i	-8.0	-1.2	i	i	i	i
C/C(=N\N1CCCCC1c1cccnc1)c1c(O)n(C2CCCCC2)c(=S)[nH]c1=O (stereo not drawn)	-14*	i	i	-9.8	0.67	i	75.0%*	i	55.5%*
COc1ccccc1OCC(=O)Nc1ccc(Cl)cc1C(=O)c1ccccc1	i	i	i	-3.9	-0.3	i	nt	nt	nt
COc1ccc(NC(=O)N2C[C@@H]3C[C@@H](C2)c2cccc(=O)n2C3)cc1	i	i	i	-6.2	1.03	i	nt	nt	nt
Cc1ccc(-c2cc(-c3ccc(C)cc3)[n+](-c3ccc(C(=O)O)cc3)c(-c3ccc(C)cc3)c2)cc1	i	i	i	-2.1	2.07	i	nt	nt	nt
COc1cccc(C2CC3C(=O)C=CC2N3Cc2ccccc2)c1 (stereo not drawn)	i	i	i	-10.7	-3.02	i	i	i	i
O=C(O)C(Cc1cnc[nH]1)NS(=O)(=O)c1ccc(Cl)cc1 (stereo not drawn)	i	i	i	-7.5	0.63	i	nt	nt	nt
Brc1ccc(-[n+]2c(-c3ccccc3)cc(-c3ccccc3)cc2-c2ccccc2)cc1	-8.27*	i	7*	-32.7	-8.37*	i	64.0%*	58.5%*	i
COC(=NC1CCCC1)C(O)c1c[nH]c2ccccc12 (stereo not drawn)	i	i	i	-12.6	1.99	i	nt	nt	nt
COc1ccc(C(=O)C2CCCN(Cc3ccc(F)cc3F)C2)cc1F (stereo not drawn)	i	i	i	-6.3	-2	i	i	i	i
CC(C)=CCc1c(O)cc2c(c1O)C(=O)CC(c1ccc(O)cc1)O2 (stereo not drawn)	-16.7*	i	i	-19.8	0.33	i	i	i	i
CCOC(=O)C1(c2ccccc2)CCN(CCC(C#N)(c2ccccc2)c2ccccc2)CC1	-8.15*	i	6*	-10.6	-0.57	i	40.5%*	i	38.0%*
Oc1c(Br)c(Br)c(Br)c(Br)c1Br	nt	nt	nt	nt	nt	i	nt	nt	nt
SMILES	KCNK9 block	KCNQ1 act	KCNQ1 block	hERG rescue	Kir21 block	KCNK3 block	KCNK9 block conf	Kir2-1 spec	KCNK9 uninduced
COc1cccc(-n2c(-c3ccoc3)nc3ccccc3c2=O)c1	-17.9*	i	i	-7.8	-0.34	i	i	i	i
CCN(CCCl)c1cc(CN(C)C)cc(NC(=O)c2ccc(C(=O)Nc3cc(CN(C)C)cc(N(CC)CCCl)c3)cc2)c1	nt	nt	nt	nt	nt	i	nt	nt	nt
Cc1ncc(CN2CCCC(C(=O)c3cccc(OC(C)C)c3)C2)s1 (stereo not drawn)	i	i	i	-5.5	-0.86	i	i	i	i
C/C(=N\N1CCCCCC1)c1c(O)n(-c2ccc(Cl)cc2)c(=O)[nH]c1=O	i	i	i	-8.5	0.14	i	i	i	i
COc1cccc(OC)c1CN1CCCC(C(=O)c2cccc(Cl)c2)C1 (stereo not drawn)	i	i	i	-10.0	-1.34	i	i	i	i
N#Cc1ccccc1Cn1cc(C(=O)c2cccs2)c2ccccc21	-8.11*	i	i	-5.1	-0.55	i	i	i	34.5%*
Cc1ccc(C[n+]2c(-c3ccc(C)cc3)cc(-c3ccc(C)cc3)cc2-c2ccc(C)cc2)cc1	-13*	34*	i	-42.5	-14.3*	-8.73*	61.0%*	81.0%*	38.5%*
c1ccc(CCNCc2cccs2)cc1	i	i	i	-10.5	0.34	i	nt	nt	nt
CC(=O)Nc1ccccc1C(=O)OCC(=O)c1ccc2ccccc2c1	i	i	i	-11.7	2.51	i	i	i	i

Compound activity as filed in PubChem.
